Consider eleven compounds from article PMC10546487 (Journal of medicinal chemistry, 2022).

One may read the Ki as a dissociation constant, usually derived from enzyme kinetics or from competition with a known ligand. A low value points to a stronger hold on the target. Broadly, the EC50 is the concentration giving half of the maximal effect. Lower therefore signals a more potent agent. What is called CLint scaled is the rate of metabolic loss divided by the concentration. A lower CLint scaled goes with greater metabolic stability.

For data set [1], the target named is T1, DOR (Mus musculus, UniProt P32300). The data set can be described thus: Radioligand competition binding assay, DOR. (In a radioligand displacement assay an active substance lowers the binding of a labelled ligand.)
Data set [2] concerns the target T2, MOR (Mus musculus, UniProt P42866). In words: MOR [35S]-GTPγS functional assay. In kind it is biochemical. (GTPγS resists hydrolysis and so accumulates on activated G proteins.)
Data set [3] concerns the target T2, MOR. As to conditions: low MOR-expressing CHO cells and mouse thalamus; cited from earlier work.
The next data set concerns mice. In words: Warm-water tail immersion assay. In kind it is in vivo, mouse. As to conditions: for Blockage of the morphine-mediated antinociception: 10 mg/kg s.c. in the presence of morphine (10 mg/kg); for Antinociception effect (% MPE): 10 mg/kg s.c., 56 °C. The method, boiled down:
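Male Swiss-Webster mice (23–35 g, 7–8 weeks), n = 5 per group. Single test-compound dose of 10 mg/kg given subcutaneously at time 0. Tail-flick latency measured in water at 56 ± 0.1 °C. Saline served as negative control and morphine as positive control. Response expressed as % maximum possible effect, reported as mean ± SD.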

Data set [4] deals with T2, MOR. In words: Radioligand competition binding assay, MOR. As to conditions: for Selectivity δ/μ: ratio of Ki values DOR/MOR; for Selectivity κ/μ: ratio of Ki values KOR/MOR.
Data set [5] has as its target T3, KOR (Mus musculus, UniProt P33534). In words: Radioligand competition binding assay, KOR.
For data set [6], the target named is T3, KOR. The data set can be described thus: KOR [35S]GTPγS functional assay. The class given is biochemical.
The target in data set [7] is T1, DOR. The data set can be described thus: DOR [35S]GTPγS functional assay. In kind it is biochemical.
The target in data set [8] is T2, MOR. In words: Calcium flux assay in Gqi5-transfected MOR-CHO cells. In kind it is cell-based. As to conditions: 0.3 nM to 3 μM. The method, boiled down:
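Gqi5 cDNA lipofected into MOR-CHO cells, 4 h at 37 °C/5% CO2, then trypsinized, plated at […] and grown to confluence. At 48 h post-transfection, cells loaded 45 min with fluo-4 AM plus probenecid in HBSS–HEPES–Ca–Mg buffer. Test compound (0.3 nM–3 μM) given for agonist activity; Ca2+ read as RFU peak. Triplicate doses; ≥4 repeats.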
(Calcium assays in cells follow changes in intracellular calcium, usually with a dye or a luminescent sensor.)

The nature of data set [9]: Metabolic stability in human liver microsomes. In kind it is in vitro ADME.
The nature of data set [10]: Metabolic stability in rat liver microsomes. The class given is in vitro ADME.
The subject of data set [11] is morphine-pelleted mice. The data set can be described thus: Opioid withdrawal study in chronic morphine-pelleted mice. In kind it is in vivo, mouse.
The next data set has as its target hERG potassium channel (Homo sapiens, UniProt Q12809). The data set can be described thus: hERG automated patch-clamp assay in CHO-K1 cells. As to conditions: ratio of hERG IC50 values vs NAN.
The target in data set [12] is T3, KOR. As to conditions: [35S]GTPγS; cited from earlier work.
For data set [13], the target named is T1, DOR. As to conditions: [35S]GTPγS; cited from earlier work.
Data set [14] deals with morphine-pelleted mice. As to conditions: 50 mg/kg; cited from earlier work.
The nature of data set [15]: Solubility observed during testing. In kind it is physicochemical. As to conditions: during binding/functional testing.

Read-outs that look alike come from different tables or passages of the source. Some results are limits rather than exact numbers.

As for `O=C(N[C@@H]1CC[C@@]2(O)[C@H]3Cc4ccc(O)c5c4[C@@]2(CCN3CC2CC2)[C@H]1O5)c1cccc2c(C3CCCC3)c[nH]c12` [Compound 15, 17-Cyclopropylmethyl-3,14β-dihydroxy-4,5α-epoxy-6β-(3-cyclo-pentyl-indole-7-carboxamido)morphinan], affinity at DOR [1] was put at a Ki of 9.88 ± 1.13 nM. At MOR [2], this compound yielded a concentration for a half-maximal effect (EC50) of 2.28 ± 0.59 nM.
Consider `O=C(N[C@H]1CC[C@@]2(O)[C@H]3Cc4ccc(O)c5c4[C@@]2(CCN3CC2CC2)[C@H]1O5)c1cc2ccccc2cn1` [NAQ, 17-cyclopropylmethyl-3,14β-dihydroxy-4,5α-epoxy-6α-(isoquinoline-3-carboxamido)-morphinan], for which the “Shift of DAMGO concentration effect curve” value at MOR [3] was “parallel rightward shift in the concentration effect curve of MOR full agonist DAMGO”.
Turning to `O=C(N[C@H]1CC[C@@]2(O)[C@H]3Cc4ccc(O)c5c4[C@@]2(CCN3CC2CC2)[C@H]1O5)c1cccc2cc(Br)[nH]c12` [Compound 18, 17-Cyclopropylmethyl-3,14β-dihydroxy-4,5α-epoxy-6α-(2-bromo-indole-7-carboxamido)morphinan], on DOR [1], the inhibitory constant (Ki) was 6.73 ± 1 nM. Moreover, the midpoint of the response at MOR [2], the EC50, lay at 2.36 ± 0.7 nM. In the data set with mice, the “Blockage of the morphine-mediated antinociception” value was “different degrees of inhibition of morphine’s antinociceptive effect”.
With `Cc1c[nH]c2c(C(=O)N[C@@H]3CC[C@@]4(O)[C@H]5Cc6ccc(O)c7c6[C@@]4(CCN5CC4CC4)[C@H]3O7)cccc12` [Compound 13, 17-Cyclopropylmethyl-3,14β-dihydroxy-4,5α-epoxy-6β-(3-methyl-indole-7-carboxamido)morphinan], on MOR [4], the “Selectivity δ/μ” value amounted to 61.3 and the “Selectivity κ/μ” value was determined as 2.2. The compound also yielded an inhibitory constant (Ki) on DOR [1] of 27.9 ± 5.93 nM. Also, the “Antinociception effect (% MPE)” value with mice is “noticeable antinociception”.
Turning to `O=C(N[C@@H]1CC[C@@]2(O)[C@H]3Cc4ccc(O)c5c4[C@@]2(CCN3CC2CC2)[C@H]1O5)c1cccc2c(Cl)c[nH]c12` [Compound 7, 17-Cyclopropylmethyl-3,14β-dihydroxy-4,5α-epoxy-6β-(3-chloro-indole-7-carboxamido)morphinan], the values for the Ki on KOR [5] and at DOR [1] were 0.33 ± 0.05 nM and 4.43 ± 1.06 nM, respectively. For the same compound, the “Antinociception effect (% MPE)” value in the data set with mice was “noticeable antinociception”.
Take `Cc1cc2cccc(C(=O)N[C@H]3CC[C@@]4(O)[C@H]5Cc6ccc(O)c7c6[C@@]4(CCN5CC4CC4)[C@H]3O7)c2[nH]1.Cl` [Compound 21, 17-Cyclopropylmethyl-3,14β-dihydroxy-4,5α-epoxy-6α-(2-methyl-indole-7-carboxamido)morphinan]: the “Selectivity δ/μ” value at MOR [4] is recorded as 27.3. The compound also yielded an inhibitory constant (Ki) at DOR [1] of 16 ± 1.09 nM. Besides, the EC50 came to 6.65 ± 0.78 nM on KOR [6] (KOR EC50 (nM), mean ± SEM) and 4.99 ± 0.21 nM at DOR [7] (DOR EC50 (nM), mean ± SEM). Further, at KOR [6] (relative to KOR full agonist U50,488H), the “KOR Emax(% max of U50,488H)” value is reported as 48.28 ± 1.45%. Moreover, at DOR [7] (relative to DOR full agonist SNC80), the “DOR Emax(% max of SNC80)” value is recorded as 76.82 ± 4.82%. Besides, the “Agonist activity to increase the intracellular calcium concentration” value at MOR [8] is on record as “no obvious agonist activity”. Also, the “Blockage of the morphine-mediated antinociception” value in the data set with mice is listed as “different degrees of inhibition of morphine’s antinociceptive effect”. Besides, the CLint scaled in [9] and in data set [10] was less than 38.5 mL/min/kg throughout. In addition, the Jumps entry in the data set with morphine-pelleted mice [11] (40 mg/kg, vs 1 mg/kg naloxone) is “not significantly different from those at 1 mg/kg naloxone”. Further, in the data set on morphine-pelleted mice [11] (all doses up to 80 mg/kg, vs 1 mg/kg naloxone), the Paw tremors entry was “significantly fewer paw tremors”. Also, the Wet-dog shakes result with morphine-pelleted mice [11] (all the doses tested, vs 1 mg/kg naloxone) is given as “did not precipitate more wet-dog shakes”. Further, the “Improvement of hERG profile in comparison to NAN (fold)” value on hERG potassium channel is “seven-fold”.
As for `O=C(N[C@H]1CC[C@@]2(O)[C@H]3Cc4ccc(O)c5c4[C@@]2(CCN3CC2CC2)[C@H]1O5)c1cccc2cc[nH]c12` [NAN, 17-cyclopropylmethyl-3,14β-dihydroxy-4,5α-epoxy-6α-(indole-7-carboxamido)morphinan], on KOR [12], the “KOR Emax(% max of U50,488H)” value is 73.90 ± 3.69%. For the same compound, at DOR [13], the “DOR Emax(% max of SNC80)” value is given as 26.67 ± 1.17%. Also, in the data set on morphine-pelleted mice [14], the Paw tremors entry is “seemingly more paw tremors”; the “Wet-dog shakes and jumps” value is “did not induce significant wet-dog shakes and jumps”.
In the case of `CC(=O)c1c[nH]c2c(C(=O)N[C@H]3CC[C@@]4(O)[C@H]5Cc6ccc(O)c7c6[C@@]4(CCN5CC4CC4)[C@H]3O7)cccc12` [Compound 28, 17-Cyclopropylmethyl-3,14β-dihydroxy-4,5α-epoxy-6α-(3-acetyl-indole-7-carboxamido)morphinan], the results for the Ki on KOR [5] and at DOR [1] were 6.39 ± 1.07 nM and 10.9 ± 1.58 nM, respectively.
In the case of `CC(=O)c1c[nH]c2c(C(=O)N[C@@H]3CC[C@@]4(O)[C@H]5Cc6ccc(O)c7c6[C@@]4(CCN5CC4CC4)[C@H]3O7)cccc12` [Compound 11, 17-Cyclopropylmethyl-3,14β-dihydroxy-4,5α-epoxy-6β-(3-acetyl-indole-7-carboxamido)morphinan], at MOR [4], the “Selectivity δ/μ” value is listed as less than 1.6 and the “Selectivity κ/μ” value is less than 0.3. Further, at DOR [1], the affinity corresponds to a Ki of 81.1 ± 9.98 nM. The “Solubility observed in the in vitro assay” value in data set [15] is listed as “poor solubility”.
As to `O=C(N[C@@H]1CC[C@@]2(O)[C@H]3Cc4ccc(O)c5c4[C@@]2(CCN3CC2CC2)[C@H]1O5)c1ccncc1` [NAP, 17-Cyclopropylmethyl-3,14β-dihydroxy-4,5α-epoxy-6β-[(4′-pyridyl)carboxamido]morphinan], the “Shift of DAMGO concentration effect curve” value on MOR [3] is given as “parallel rightward shift in the concentration effect curve of MOR full agonist DAMGO”.
For `C=CCN1CC[C@]23c4c5ccc(O)c4O[C@H]2C(=O)CC[C@@]3(O)[C@H]1C5` [NLX, naloxone, reference compound], the Withdrawal symptoms entry in the data set on morphine-pelleted mice [11] (1 mg/kg s.c.) was “induced significant withdrawal symptoms”.
